Exocytosis inh: lytic granule exocytosis inhibition; 360,000 compounds, 0.66% hits; TALL-104 LAMP-1 surface exposure, flow cytometry; cells stimulated with thapsigargin and PMA; inhibition, % at 10 µM;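 active means inhibition above about 55%, limit read from the data; inconclusive means no clear call, values can overlap the other calls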
MC4R ag barr: human MC4R agonism via beta-arrestin | P32245 | U2OS MC4R beta-arrestin complementation, luminescence; percent of melanotan II response, DMSO zero | activation, % at 8.9 µM | 360,000 compounds, 0.98% hits | AID 540308;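 active means activation above a per-plate cutoff, the mean activation of sample wells on that plate plus 3 SD, cut at about 8% in these data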
Target sequence (P32245 whole entry, looked up): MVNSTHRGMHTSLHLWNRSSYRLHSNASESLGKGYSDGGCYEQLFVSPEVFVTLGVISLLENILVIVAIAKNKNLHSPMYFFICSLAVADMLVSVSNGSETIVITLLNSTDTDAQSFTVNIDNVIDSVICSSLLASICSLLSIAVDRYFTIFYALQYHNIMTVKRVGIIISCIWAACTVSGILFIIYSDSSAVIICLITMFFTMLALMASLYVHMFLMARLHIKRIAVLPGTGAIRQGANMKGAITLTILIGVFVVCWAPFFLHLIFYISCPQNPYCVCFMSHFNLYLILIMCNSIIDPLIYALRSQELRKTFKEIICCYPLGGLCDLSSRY
iPSC survival up: hiPSC single-cell survival enhancement. ATPlite luminescence; 100% = ROCK inhibitor wells, 0% = DMSO. survival enhancement, % at 20 µM. 360,000 compounds, 0.044% hits. AID 602274; in the data active means survival enhancement above about 18%;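 further: cells exposed to compounds for 16 hours before the ATP read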
MC4R antagonist: blocks human MC4R cAMP signaling | AID 540295 | inhibition, % at 6.5 µM | MC4R-expressing cells, MTII-stimulated cAMP, LANCE TR-FRET | P32245 | 360,000 compounds, 0.48% hits;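 active means inhibition above its plate's cutoff, the mean of tested wells on that plate plus 3 SD, cut at about 29% in these data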
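Material – human MC4R-expressing U2OS cells · Repeats – no replicates · Detection – TR-FRET with Eu-cAMP and labeled anti-cAMP, 671 nm · Times – compound 30 min, challenge 1 h, detection 1 h · Compound – single nominal compound dose of 6.5 µM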
ABCB6 inh 2: blocks the human ABCB6 transporter. K562-ABCB6 porphyrin accumulation, flow cytometry, 1 h; hits give low values. fluorescence ratio to DMSO, % at 10 µM. Q9NP58. AID 602162. 360,000 compounds, 0.19% hits;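 active means fluorescence ratio to DMSO below 75%, the collection mean minus 3 SD; inconclusive means too few cells collected in the well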;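 further: signal is porphyrin accumulated inside mitochondria; lower ratio means ABCB6 inhibition with less porphyrin fluorescence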
Tb MetRS inh: Trypanosoma brucei MetRS inhibition; 360,000 compounds, 0.4% hits; AID 624268; inhibition, % at 11.9 µM; purified T. brucei MetRS, ATP depletion, Kinase-Glo luminescence;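 active means inhibition above a per-plate cutoff of the control wells' mean inhibition plus 3 SD, cut at about 5.5% in these data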
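assay system = parasite MetRS enzyme | timing = 15 min preincubation, 2 h reaction, all 25 °C | evaluation = percent inhibition relative to median high and low control wells | medium = HEPES buffer containing pyrophosphatase, BSA, spermine, DTT | compound = single dose, 11.9 µM final nominal, 0.9% final DMSO | detection = Kinase-Glo luminescence, ATP depletion format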
MC4R barr ag: human MC4R beta-arrestin agonism confirmation | U2OS MC4R beta-arrestin recruitment, luminescence; scaled DMSO 0%, Melanotan II 100% | activation, % at 8.9 µM | 2,400 compounds, 31% hits | shares compounds with MC4R ag barr;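 active means mean activation across replicates above the hit cutoff set in the earlier primary screen, cut at about 8% in these data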
MOR-DOR barr ag: counter-screen for MC4R agonists: agonists of mu-delta opioid heterodimer | shares compounds with MC4R ag barr | U2OS PathHunter beta-arrestin, beta-gal luminescence; percent of deltorphin B response, DMSO zero | activation, % at 9.2 µM | 2,400 compounds, 5.8% hits;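 active means mean activation across replicates exceeds the hit threshold derived in the earlier primary screen, cut at about 18% in these data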
A number is an active result; n = inactive; u = inconclusive; x = no result shown. Only some compounds are listed: those with a hit (about 2.6% of all), similar ones and a draw of the others.

SMILES | Exocytosis inh | MC4R ag barr | iPSC survival up | MC4R antagonist | ABCB6 inh 2 | Tb MetRS inh | MC4R barr ag | MOR-DOR barr ag
O=C(NC1CCCCC1)c1ccc([N+](=O)[O-])cc1 | n | n | n | n | n | n | x | x
NC(CCc1ccccc1)c1csc(Nc2ccc(C(=O)c3ccccc3)cc2)n1 (centres undefined) | n | 13.1 | n | n | n | n | 20.1 | n
Cc1nn(-c2nc3ccccc3s2)c(C)c1Oc1ccccc1O | n | 21.9 | n | n | n | n | n | n
COc1ccc(NS(=O)(=O)c2cccc(C(=O)NCC(c3ccco3)N3CCCC3)c2)cc1 (centres undefined) | n | n | n | n | n | n | x | x
Cc1ccc(C)c(NC(=O)CCc2ccc(S(=O)(=O)NC3CCCCC3)cc2)c1 | n | n | n | n | n | n | x | x
Cc1nn(CC(=O)N(C)c2c(N)n(Cc3ccccc3)c(=O)[nH]c2=O)c(C)c1[N+](=O)[O-] | n | n | n | n | n | n | x | x
Cc1ccc2nc(-c3ccc(SCC(=O)Nc4nc(C)cs4)nc3)[nH]c2c1 | n | n | n | n | n | n | x | x
CC(NC(=O)COC(=O)c1cc2ccccc2cc1O)c1ccccc1 (centres undefined) | n | 18 | n | n | n | n | 12 | n
COC(=O)c1ccccc1S(=O)(=O)NNC(=O)c1ccccc1-n1cccc1 | n | n | n | n | n | n | x | x
COc1ccc(C(=O)N[C@H](C(=O)OCc2cc(=O)oc3cc(C)ccc23)C(C)C)cc1 | n | n | n | n | n | n | x | x
CC(=O)Nc1cc(-c2ccc(C(=O)NC3CC3)cc2)cn2c(-c3cccc(C(C)=O)c3)cnc12 | n | 16 | n | n | n | n | 18 | n
O=C(CC(=O)Nc1cc(Cl)ccc1Cl)Nc1cc(Cl)ccc1Cl | n | 15 | n | n | n | n | n | n
COc1cccc(NCc2cc3c(C(C)(C)C)nn(-c4ccccc4)c3[nH]c2=O)c1 | n | 13.5 | n | n | n | n | n | n
Cc1ccc(NC(=O)Cn2c(/C=C/c3ccccc3)nc3ccccc32)cc1C | n | 17 | n | n | n | n | n | x
COc1ccc(-c2cnnn2-c2ccc([N+](=O)[O-])cc2)cc1 | n | n | n | n | n | n | x | x
COc1cccc(C(=O)Nc2nnc(-c3cccs3)s2)c1 | n | 15 | n | n | n | n | n | n
CSc1ncccc1C(=O)OCC(=O)NCCc1ccccc1 | n | n | n | n | n | n | x | x
COC(=O)C1=CNC=C(C(=O)OC)C1c1ccccc1Cl | n | n | n | n | n | n | x | x
Cc1cccc(C)c1NC(=O)c1cn(-c2ccccc2)nc1-c1ccccc1 | n | 9.9 | n | n | n | n | n | n
COc1ccc(NC(=O)Nc2nc(C(N)Cc3ccc(C(F)(F)F)cc3)cs2)cc1 (centres undefined) | n | 32.9 | n | n | n | n | 28.3 | n
Cn1cccc1CC(=O)N/N=C/c1cccc2ccccc12 | n | n | n | n | n | n | x | x
CCc1cc(-c2nnn(CCC3COCCO3)c2CC)cc(CC)c1-c1cn(CCc2c[nH]c3ccccc23)nn1 (centres undefined) | n | n | n | n | n | n | x | x
COc1cc(SC#N)ccc1N=Cc1c(C)[nH]n(-c2ccc(C)c(C)c2)c1=O | n | 12 | n | n | n | n | 9.3 | n
O=C(O)CCCCCN1C(=O)/C(=C/c2cn(-c3ccccc3)nc2-c2cccs2)SC1=S | n | n | n | n | n | n | x | x
COc1ccccc1-c1cn[nH]c1-c1ccc(OCc2ccccc2)cc1O | n | n | n | n | n | n | x | x
SMILES | Exocytosis inh | MC4R ag barr | iPSC survival up | MC4R antagonist | ABCB6 inh 2 | Tb MetRS inh | MC4R barr ag | MOR-DOR barr ag
Cc1ccc(NC(=O)CCC(=O)OCC(=O)c2ccc(Oc3ccc([N+](=O)[O-])cc3)cc2)cc1 | n | 26 | n | n | n | n | n | n
Cc1cccc(C(=O)OCC(=O)c2ccc3c(c2)OCCO3)c1O | n | 11 | n | n | n | n | n | n
S=C1Nc2ccccc2Sc2ccc(Cl)cc21 | n | 23 | n | n | n | n | 10 | n
CN(Cc1ccccc1)C(=O)c1ccc(Nc2nc(C(N)Cc3ccc(C(F)(F)F)cc3)cs2)nc1 (centres undefined) | n | 40 | n | n | n | n | 22 | 33
COc1cc(NC(=O)c2ccc(-c3ccc(Br)cc3)o2)ccc1NC(=O)C(C)C | n | 15.3 | n | n | n | n | n | n
COc1cc(CN2CCC(C(=O)NC(c3ccc(-c4ccccc4)cc3)c3cnccn3)CC2)cc(OC)c1 (centres undefined) | n | n | n | n | n | n | x | x
CCOc1ccccc1NC(=O)c1ccc2[nH]c(C)c(C)c2c1 | n | 11.6 | n | n | n | n | n | n
Cc1ccc(Sc2nnc(-c3ccccc3)cc2C#N)cc1 | n | 13 | n | n | n | n | n | n
CCOC(=O)c1[nH]c2cc(OC)c(OC)cc2c1NC(=O)c1ccc2c(c1)OCO2 | n | 26 | n | n | n | n | n | n
Cn1cccc1C(=O)Nc1ccc(Cl)c(S(=O)(=O)N2CCCCC2)c1 | n | n | n | n | n | n | x | x
CC(=O)Nc1cc(-c2ccc(CO)cc2)cn2c(-c3cccc(C(F)(F)F)c3)cnc12 | n | 18.6 | n | n | n | n | 20.5 | n
O=C(NC(=S)NCc1ccc(-c2nc3ccccc3s2)cc1)c1ccco1 | n | 28 | n | n | n | n | n | n
CN(C)S(=O)(=O)c1ccc(C(=O)OCC(=O)c2csc(N3CCCCC3)n2)cc1 | n | n | n | n | n | n | x | x
CN(C)CCCN(Cc1ccccc1)C(=S)Nc1cccc(C(F)(F)F)c1 | n | n | n | n | n | n | x | x
CC1(C)O[C@H]2CC(=O)OC[C@]23[C@H]2CC[C@@]4(C)[C@H](c5ccoc5)OC(=O)[C@H]5O[C@]54[C@]2(C)[C@@H](O)C[C@@H]13 | n | n | n | n | n | n | x | x
CCO[C@@H]1OC(C(=O)NCc2nc3ccccc3[nH]2)=C[C@H](C)[C@H]1CCCO | n | n | n | n | n | n | x | x
O=C(Nc1ccc2c(c1)CCCN2C(=O)c1cccs1)c1c(F)cccc1Cl | n | n | n | n | n | n | x | x
O=C(COC(=O)c1nc(Cl)ccc1Cl)c1ccc(Cl)s1 | n | n | n | n | n | n | x | x
CC(C(=O)NC1CCCC1)N1CCN(Cc2ccccc2)CC1 (centres undefined) | n | n | n | n | n | n | x | x
Cc1ccc(OCC(=O)Nc2ccc(NC(=O)c3ccco3)cc2)c(C)c1 | n | 18 | n | n | n | n | n | n
COc1ccc(NC(=O)CCC(=O)OCC(=O)c2ccc(Oc3ccc([N+](=O)[O-])cc3)cc2)cc1 | n | n | n | n | n | n | x | x
CCCOc1ccc(C(=O)NC2CCSc3ccccc32)cc1 (centres undefined) | n | 17.0 | n | n | n | n | n | n

High-throughput results as filed in PubChem.
